Measured values from ChEMBL document CHEMBL2331109, “Inhibitors of human immunodeficiency virus type 1 (HIV-1) attachment. 12. Structure-activity relationships associated with 4-fluoro-6-azaindole derivatives leading to the identification of 1-(4-benzoylpiperazin-1-yl)-2-(4-fluoro-7-[1,2,3]triazol-1-yl-1h-pyrrolo[2,3-c]pyridin-3-yl)ethane-1,2-dione …” (J Med Chem, 2013).
Values after ≈ are worked out from the molar mass of the structure shown.

Experiments:
[1] = Volume of distribution at steady state in iv dosed rat; format: ADME, organism-based; conditions: in vivo, read-out: Vdss
Procedure, shortened: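 Rats dosed intravenously in PEG 400/ethanol (90:10 v/v); steady-state volume of distribution taken from the iv plasma profile.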

[2] = Cmax in rat at 5 mg/kg, po; format: ADME, organism-based; design: dose 5 mg/kg, route oral; conditions: in vivo
Rattus norvegicus [3] = test: (§1) AUC in rat at 5 mg/kg, po at 24 hrs; format: ADME, organism-based, Plasma; design: time < 24 hr, dose 5 mg/kg, route oral; conditions: in vivo, 24 h
Rattus norvegicus [4] = test: (§2) Oral bioavailability in rat at 5 mg/kg; format: ADME, organism-based; conditions: in vivo
[5] = Clearance in human liver microsomes; format: ADME, Microsome; conditions: read-out: CLH
[6] = Clearance in iv dosed rat; format: ADME, organism-based; conditions: in vivo
[7] = as §1; format: ADME, organism-based, Plasma; design: time < 24 hr, dose 5 mg/kg, route oral; conditions: plasma
[8] = as §2; format: ADME, organism-based; conditions: in vivo
[9] = Aqueous solubility of the compound; format: physicochemical; conditions: buffer
[10] = Drug absorption in human colon at 200 mg, po measured between 12 to 96 hrs; format: ADME, organism-based; conditions: in vivo
Procedure, shortened: (§3)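 Healthy subjects given 200 mg as a spray-dried capsule, fasted, with plasma sampled 0–96 h. Bioavailability is relative to a 20 mg oral solution, based on dose-normalized AUC(INF).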

[11] = Oral bioavailability in human at 200 mg administered as capsule formulation; format: ADME, organism-based; conditions: in vivo; procedure, shortened: as §3
Plasma = test: Plasma concentration in human at 20 mg, po administered as solution measured after 16 hrs; format: ADME, organism-based; conditions: in vivo, BLD = below limit of detection
[12] = Half life in human at 20 mg, po administered as solution measured between 2 and 12 hrs post-dosing; format: ADME, organism-based; conditions: in vivo

Vd [1] [L/kg] | Cmax [2] [nM] | AUC (Rattus norvegicus [3]) [µM·h] | F (Rattus norvegicus [4]) [%] | CLint scaled [5] [mL/min/kg] | Structure (SMILES) | also measured
0.74 | 326 | 1.5 | 63 | < 21 | CNC(=O)c1ncc(F)c2c(C(=O)C(=O)N3CCN(C(=O)c4ccccc4)CC3)c[nH]c12 | 
1.4 | 603 | 2.6 | 68 | < 21 | NC(=O)c1ncc(F)c2c(C(=O)C(=O)N3CCN(C(=O)c4ccccc4)CC3)c[nH]c12 | 
 |  |  |  | ≤ 29 | O=C(C(=O)N1CCN(C(=O)c2ccccc2)CC1)c1c[nH]c2c(-c3cnccn3)ncc(F)c12 | 
0.25 | 1400 | 12.5 | 33 | < 21 | O=C(C(=O)N1CCN(C(=O)c2ccccc2)CC1)c1c[nH]c2c(-c3cc[nH]n3)ncc(F)c12 | 
 |  |  |  | ≤ 29 | NC(=O)c1cc(-c2ncc(F)c3c(C(=O)C(=O)N4CCN(C(=O)c5ccccc5)CC4)c[nH]c23)n[nH]1 | 
 |  |  |  | ≤ 29 | CNC(=O)c1cc(-c2ncc(F)c3c(C(=O)C(=O)N4CCN(C(=O)c5ccccc5)CC4)c[nH]c23)n[nH]1 | 
 |  |  |  | > 29 | O=C(NCCN1CCOCC1)c1cc(-c2ncc(F)c3c(C(=O)C(=O)N4CCN(C(=O)c5ccccc5)CC4)c[nH]c23)n[nH]1 | 
 |  |  |  | < 21 | CN(C)C(=O)c1cc(-c2ncc(F)c3c(C(=O)C(=O)N4CCN(C(=O)c5ccccc5)CC4)c[nH]c23)n[nH]1 | 
0.26 | 8760 |  | 95 | < 21 | O=C(C(=O)N1CCN(C(=O)c2ccccc2)CC1)c1c[nH]c2c(-n3cncn3)ncc(F)c12 | 
0.18 |  | 160 | 77 | < 21 | Cc1ncn(-c2ncc(F)c3c(C(=O)C(=O)N4CCN(C(=O)c5ccccc5)CC4)c[nH]c23)n1 | 
0.6 | 498 | 2.1 | 61 | < 21 | Cc1ccn(-c2ncc(F)c3c(C(=O)C(=O)N4CCN(C(=O)c5ccccc5)CC4)c[nH]c23)n1 | 
 | 9480 |  |  | < 21 | O=C(C(=O)N1CCN(C(=O)c2ccccc2)CC1)c1c[nH]c2c(-n3ccnn3)ncc(F)c12 | solubility [9]: 7 µg/mL (≈ 15.6 µM); Drug absorption [10]: Active; bioavailability [11]: 30%; Cp (Plasma): BLD; half-life [12]: 1.4 h; AUC at 24 h [7]: 86 µM·h; bioavailability [8]: 64%
1.1 | 1890 |  |  |  | COc1ncc(OC)c2c(C(=O)C(=O)N3CCN(C(=O)c4ccccc4)CC3)c[nH]c12 | AUC at 24 h [7]: 6.3 µM·h

Structure (SMILES) | Vd [1] [L/kg] | Cmax [2] [nM] | AUC (Rattus norvegicus [3]) [µM·h] | F (Rattus norvegicus [4]) [%] | CLint scaled [5] [mL/min/kg] | also measured
O=C(C(=O)N1CCN(C(=O)c2ccccc2)CC1)c1c[nH]c2c(-c3cnco3)ncc(F)c12 | 0.14 | 1290 |  |  | < 21 | clearance [6]: 1.4 mL/min/kg; AUC at 24 h [7]: 12 µM·h; bioavailability [8]: 20%
